MrgX1 antagonist: antagonists of human MrgX1 receptor, primary screen, HEK293 cells, Fluo-4 calcium flux | Mas-related G-protein coupled receptor member X1 (Homo sapiens), Q96LB2 | BAM8-22 antagonism; active compounds read low | B-score at 10 µM | 310,000 tested, 1.3% active;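 active = calcium-response B-score plate-corrected more than 3 library SD below zero, starting fluorescence within 5 deviations, no agonist response on first addition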;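 also: peak minus trough fluorescence over baseline after final BAM8-22 challenge near maximal dose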
Target sequence (Q96LB2 whole entry, looked up): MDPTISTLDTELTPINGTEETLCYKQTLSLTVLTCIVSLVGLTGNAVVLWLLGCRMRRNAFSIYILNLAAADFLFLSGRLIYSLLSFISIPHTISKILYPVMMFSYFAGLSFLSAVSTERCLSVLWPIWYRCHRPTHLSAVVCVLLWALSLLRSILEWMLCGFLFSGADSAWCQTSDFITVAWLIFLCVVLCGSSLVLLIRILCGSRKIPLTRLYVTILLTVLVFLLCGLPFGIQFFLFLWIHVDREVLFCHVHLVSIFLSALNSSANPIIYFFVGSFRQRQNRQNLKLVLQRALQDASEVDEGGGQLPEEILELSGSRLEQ
MrgX1 PAM: positive allosteric modulators of MrgX1, primary screen, HEK293 cells, Fluo-4 calcium flux | Mas-related G-protein coupled receptor member X1 (Homo sapiens), Q96LB2 | FDSS; active compounds read high | B-score at 10 µM | 310,000 tested, 0.63% active | AID 588675, 2011;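 active = plate-corrected calcium response at least 3 library SD above typical, normal starting fluorescence, not activating the receptor alone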;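 also: compound read alongside a low EC10 to EC30 dose of BAM8-22 agonist; peak minus trough fluorescence over baseline measured at the second addition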
RGS4 inh: RGS4 inhibitors, primary screen, cell-based, HEK293 M3R inducible RGS4, calcium flux; AID 463165, 2010; 310,000 tested, 0.45% active; B-score at 10 µM; Fluo-4 calcium flux; active compounds read high; triggered by carbachol at its EC20; Regulator of G-protein signaling 4 (Homo sapiens), P49798;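 active = B-score, a plate-corrected calcium signal, over three deviations above library mean, with baseline fluorescence within five deviations of library mean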;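 also: RGS4 expression induced by doxycycline in cells with stable M3 receptor; B-score is computed from the integrated fluorescence ratio over baseline after carbachol; higher B-score means a larger calcium signal and so more RGS4 inhibition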
Target sequence (P49798 whole entry, looked up): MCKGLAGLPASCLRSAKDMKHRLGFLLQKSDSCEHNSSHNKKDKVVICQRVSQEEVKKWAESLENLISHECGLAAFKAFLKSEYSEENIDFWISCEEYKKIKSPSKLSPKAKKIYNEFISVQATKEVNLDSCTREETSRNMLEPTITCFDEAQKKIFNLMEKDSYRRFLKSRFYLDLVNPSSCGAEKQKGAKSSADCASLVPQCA
RGS4 pot: RGS4 potentiators or activators, primary screen, cell-based, HEK293 M3R inducible RGS4, calcium flux; B-score at 10 µM; carbachol calcium flux Fluo4; active compounds read low; 310,000 tested, 0.92% active; AID 463111, 2010;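 active = B-score of the integrated calcium signal more than 4 SD below the library mean, with starting fluorescence not abnormally high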;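 also: negative B-score means reduced calcium response which marks RGS4 activation or potentiation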
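Detection: kinetic calcium fluorescence imaging with Fluo4-AM dye, 2 µM / Material: HEK293 cells with stable M3R and inducible RGS4 / Schedule: recording 10 s baseline at 1 Hz, 100 s post-agonist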
MrgX1 agonist: agonists of human MrgX1 receptor, primary screen, HEK293 cells, Fluo-4 calcium flux; Mas-related G-protein coupled receptor member X1 (Homo sapiens), Q96LB2; Fluo-4 calcium fluorescence, agonist mode; active compounds read high; B-score at 10 µM; 310,000 tested, 0.44% active; AID 588627, 2011;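 active = calcium response B-score plate-corrected fluorescence ratio at least 3 library SD, with starting fluorescence B-score inside 5 SD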
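Test system: Stable human MrgX1 HEK293 cell line | Schedule: Overnight plating before 1 h dye loading | Read-out basis: Baseline-normalised fluorescence change ratio, B-scored | Detection: Kinetic calcium dye fluorescence, Fluo-4 NW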
A number is an active result; 0 = inactive; - = no result given. Rows were chosen to be rich in hits. Some 3.5% of all compounds tested hit in one or more screens of this group.

SMILES	MrgX1 antagonist	MrgX1 PAM	RGS4 inh	RGS4 pot	MrgX1 agonist
CCCc1cc(=O)n2[nH]c(NCc3ccccc3Cl)nc2n1	0	0	0	0	0
CC(C)CC(NC(=O)C(NC(=O)C1CCC(=O)N1C(=O)OCc1ccccc1)C(C)C)C(=O)N1CCCC1C(N)=O (stereo unspecified)	0	0	0	0	0
O=C(O)CCCCCNC(=O)OCC1c2ccccc2-c2ccccc21	0	0	0	0	0
CCN(CC)S(=O)(=O)c1ccc(N2CCN(S(=O)(=O)c3ccccc3)CC2)nc1	-	-	0	0	-
Cc1cccc2sc(N(CCCN(C)C)C(=O)c3ccc(Cl)s3)nc12	0	0	0	-8.33	0
CC1(c2nnc(-c3ccc(Cl)cc3)o2)CC(c2cccc(Cl)c2)=NO1 (stereo unspecified)	-5.9	0	0	0	0
Cc1cc(Br)c(OCC(=O)NN)c2c1CCC2	0	0	0	0	0
CC1CCCN(c2nc(-c3cccnc3)nc3scc(-c4ccccc4)c23)C1 (stereo unspecified)	0	0	0	-7.27	0
N#C/C(=N\Nc1cccc2ccccc12)c1nnc2n1CCCCC2	0	0	0	0	0
COc1cc(CNC23CC4CC(CC(C4)C2)C3)ccc1OCc1ccccc1	0	0	0	0	0
COc1ccc(/C(C)=N/NC(=O)c2ccncc2)cc1	0	0	0	0	0
CC(C)c1ccc2c(c1)CCC1C(C)(CN)CCCC21C (stereo unspecified)	0	0	0	0	46
CS(=O)(=O)Nc1ccc(C2=NN(S(=O)(=O)c3ccc(F)cc3)C(c3ccco3)C2)cc1 (stereo unspecified)	0	0	0	0	0
O=c1cc(-c2ccccc2)c2cc(Cl)c(O)c(CN3CCOCC3)c2o1	0	9.79	0	0	0
COc1ccc(CNS(=O)(=O)CCNC(=O)c2ccc(OC)cc2)cc1	-4.9	0	0	0	0
CC(=O)c1ccc(-c2ccc(C(=O)N3CCCc4ccccc43)o2)cc1	0	0	0	0	0
CCOc1ccc(NCc2cccn2-c2nnc(N3CCC(C(=O)NCCCN4C(C)CCCC4C)CC3)s2)cc1 (stereo unspecified)	0	0	0	-7.6	0
CCOc1ccc(NCc2cccn2-c2nnc(N3CCC(C(=O)NCCCN4CCCCC4)CC3)s2)cc1	0	0	0	-9	0
Cc1nn(-c2ccccc2)c(Cl)c1/C=N/Nc1nncc(=O)[nH]1	0	0	0	0	0
CCOC(=O)c1cnc2c(C)cccc2c1Nc1cccc(C(=O)O)c1	0	0	0	0	0
Cc1cccc(-n2c(C)cc(C=C3C(=O)c4ccccc4C3=O)c2C)c1	0	0	0	-10	0
O=C(/C=C/c1ccc([N+](=O)[O-])cc1)/C=C/c1ccco1	0	0	16	0	0
COc1ccc(C(=O)Nc2ccccc2[N+](=O)[O-])cc1S(=O)(=O)N1CCOCC1	0	0	0	0	0
CCC/C=C(\CCC)C(NS(=O)(=O)c1ccc(C(F)(F)F)cc1)c1ccccc1 (stereo unspecified)	0	0	0	-8.2	0
COc1ccccc1N1CC(C)(C)C(=O)N(C(=O)c2ccc(C)cc2)C1=S	0	0	0	0	0
SMILES	MrgX1 antagonist	MrgX1 PAM	RGS4 inh	RGS4 pot	MrgX1 agonist
Cc1cccc(NC(=O)C(=O)NCCc2c[nH]c3ccccc23)c1C	0	0	0	0	0
CCOc1ccc(-c2nn(-c3ccccc3)cc2/C=C2\SC(=S)N(C3CCS(=O)(=O)C3)C2=O)cc1 (stereo unspecified)	0	0	0	-8.3	0
CCN1C(=O)c2cccc3c(S(=O)(=O)Nc4ccncc4)ccc1c23	0	0	0	0	0
CCCCCC(=O)NNC(=S)NC(=O)c1ccc([N+](=O)[O-])cc1	0	0	0	0	60.9
CCOc1ccc(NC(=O)c2cc(F)c(F)cc2Cl)cc1OCC	0	0	0	0	0
COc1ccc(C)cc1-n1nnnc1SCC(=O)Nc1cc(C)on1	0	0	0	0	0
N[C@@H](Cc1ccccc1)C(=O)N1CCC(C(=O)N[C@@H](CCC(=O)O)C(=O)O)CC1	0	0	0	0	0
N=C(N)c1ccc(OCCCCCOc2ccc(C(=N)N)cc2)cc1	0	0	0	0	34.2
CN(Cc1cccs1)C(=O)CCc1c[nH]c2ccccc12	0	0	0	0	0
CCOC(=O)NC(=O)COC(=O)CNC(=O)c1ccc(OCC)c(OCC)c1	0	8.9	0	0	0
Cc1cc(C)c2nc(N3CCC(C(=O)NCCCN4CCCCC4)CC3)sc2c1	0	0	0	-7.9	0
COc1ccc(Cl)cc1C(=O)NNC(=S)NC(=O)c1ccc(F)c(F)c1	-5.9	0	0	0	0
CCOc1ccc(NS(=O)(=O)c2ccc(C(=O)NCC3(N4CCCCC4)CCCCC3)cc2)cc1	-5.6	0	0	0	0
Cc1ccc(SCC(=O)OCC(=O)NCc2cccs2)cc1C	0	0	0	0	0
O=C(CC(=O)c1ccccc1)Nc1ccccn1	0	0	0	0	0
COCc1ccc(CN2CCC(C(=O)Nc3cccc(-c4cscn4)c3)CC2)o1	0	0	0	0	0
Cc1cc([N+](=O)[O-])nn1CCCC(=O)NCc1ccc(F)cc1	0	14	0	0	0
On1c2c(c3c4nonc4ccc31)CCCC2	0	0	0	0	26.7
Cc1nc(C(=O)Nc2cc(Cl)ccc2Cl)nn1-c1cc(OC(C)C)c(Cl)cc1Cl	-5.1	0	0	0	0
CCOC(=O)c1c(NC(=O)COC(=O)CC(NC(C)=O)c2ccccc2)sc(C(=O)NC)c1C (stereo unspecified)	-4.8	0	0	0	0
Cc1cc(C)cc(-n2c(C)cc(/C=N/NC(=O)CSc3ncccn3)c2C)c1	0	0	0	-8.3	0
CS(=O)(=O)N1CCN(C(=O)C2c3ccccc3Oc3ccccc32)CC1	0	0	0	-7.5	0
C=C(C)[C@@H]1CCC2(C(=O)O)CC[C@]3(C)[C@H](CC[C@@H]4[C@@]5(C)CCC(=O)C(C)(C)[C@@H]5CC[C@]43C)[C@@H]12 (stereo partly specified)	-8.31	0	0	0	0
O=C(NNC(=S)NC(=O)c1ccc(Br)cc1)c1cccc([N+](=O)[O-])c1	0	0	0	0	0
CC(C)CNC(=O)C(=O)NNC(=O)c1ccco1	0	0	0	0	0
C=CCSc1nc(Oc2ccccc2)c2sccc2n1	0	0	0	0	0
COCc1c(C#N)c(NCCc2ccccc2)nc(C)c1[N+](=O)[O-]	-6.3	0	0	0	0
Oc1c(C=Nc2ccc(Cl)cn2)sc2ccccc12	0	0	0	0	0
